Source: ChEMBL document CHEMBL3797028, “Novel S1P1 receptor agonists - Part 4: Alkylaminomethyl substituted aryl head groups” (Eur J Med Chem, 2016)

Experiments:
[1] = Plasma concentration in Wistar rat at 1 mg/kg administered as single dose through oral gavage after 24 hrs by LC-MS/MS analysis; type: ADME, organism-based
Outline: (§1)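 Single oral gavage dose to male Wistar rats in DMSO/7.5% succinylated gelatine (final 5% DMSO). Blood was drawn into EDTA at the lymphocyte-count timepoints. Plasma was prepared at 3000 g for 10 min at 4 °C and analysed by LC-MS/MS after protein precipitation.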

[2] = tested on: Rattus norvegicus; assay: Reduction in circulating lymphocyte count in po dosed Wistar rat administered through gavage after 3 to 96 hrs; type: functional, organism-based
Outline: (§2)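 Male Wistar rats (RccHan:WIST; n = 6) were given a single oral gavage dose of compound in DMSO plus 7.5% succinylated gelatine (final 5% DMSO). Blood lymphocytes were counted just before dosing and at later timepoints. Percent change was calculated per animal relative to the pre-dose value and compared with a vehicle-treated group, reported as the mean. A ±15% change was treated as baseline, and a reduction of about 60% or more as maximal.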

[3] = Total plasma concentration in Wistar rat at 10 mg/kg administered as single dose through oral gavage after 2 hrs by LC-MS/MS analysis; type: ADME, organism-based
Outline: (§3)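 Male Wistar rats (n = 2 per timepoint) were dosed orally at 10 mg/kg. At 2, 6 and 24 h they were anaesthetised with 5% isoflurane and sacrificed, and blood was taken for plasma. The brain was perfused via the carotid with 10 mL 0.9% NaCl, removed, and homogenised in an equal volume of ice-cold 0.1 M Na-phosphate pH 7.4. Samples were assayed by LC-MS/MS against blank-brain calibration. Brain/plasma ratio was calculated from these values, reported as the mean of 2.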

[4] = Total plasma concentration in Wistar rat at 10 mg/kg administered as single dose through oral gavage after 6 hrs by LC-MS/MS analysis; type: ADME, organism-based; outline: as §3
[5] = Total plasma concentration in Wistar rat at 10 mg/kg administered as single dose through oral gavage after 24 hrs by LC-MS/MS analysis; type: ADME, organism-based; outline: as §3
[6] = tested on: Plasma; assay: Plasma concentration in Wistar rat at 1 mg/kg administered as single dose through oral gavage after 72 hrs by LC-MS/MS analysis; type: ADME, organism-based; settings: in vivo, BLD = below limit of detection; outline: as §1
[7] = target: Sphingosine 1-phosphate receptor 3 (Homo sapiens, UniProt Q99500); assay: Agonist activity at human recombinant S1PR3 expressed in CHO cell membranes assessed as [35S]GTPgammaS binding preincubated for 30 mins followed by [35S]GTPgammaS addition measured after 1 hr by topcount analysis; type: functional
Chain of Sphingosine 1-phosphate receptor 3 (Q99500 whole entry): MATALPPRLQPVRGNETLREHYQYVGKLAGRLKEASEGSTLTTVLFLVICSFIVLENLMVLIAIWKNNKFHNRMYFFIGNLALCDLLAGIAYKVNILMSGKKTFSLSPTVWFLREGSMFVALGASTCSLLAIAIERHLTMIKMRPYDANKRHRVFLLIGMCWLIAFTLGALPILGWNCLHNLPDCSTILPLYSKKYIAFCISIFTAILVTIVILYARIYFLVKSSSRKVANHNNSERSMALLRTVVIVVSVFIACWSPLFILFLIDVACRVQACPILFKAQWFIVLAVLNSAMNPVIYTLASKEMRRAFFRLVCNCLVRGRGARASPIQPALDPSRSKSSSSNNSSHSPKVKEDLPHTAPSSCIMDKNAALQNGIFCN
Outline: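 Membranes from CHO cells expressing recombinant human S1P1 or S1P3 were used. Buffer was 20 mM Hepes pH 7.4, 100 mM NaCl, 5 mM MgCl2, 0.1% fatty-acid-free BSA, 2.5% DMSO and 50 pM 35S-GTPgammaS. GDP was […] for S1P3. Compound was preincubated 30 min at rt, then incubated 1 h at rt with 35S-GTPgammaS. Bound label was collected by filtration and counted. Specific binding was taken against 10 uM S1P. EC50 was the 50%-of-specific-binding concentration, reported as the geometric mean of at least three independent duplicate runs.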

[8] = tested on: Rattus norvegicus; assay: Change in circulating lymphocyte count in Wistar rat at 10 mg/kg administered as single dose through oral gavage after 24 hrs relative to control; type: functional; outline: as §2
[9] = tested on: Rattus norvegicus; assay: Change in circulating lymphocyte count in Wistar rat at 10 mg/kg administered as single dose through oral gavage after 6 hrs relative to control; type: functional; outline: as §2
[10] = Apparent oral clearance in Wistar rat plasma at 1 to 10 mg/kg administered through gavage by LC-MS/MS analysis; type: ADME, organism-based
Outline: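 Male Wistar rats received a single oral gavage dose of compound dissolved in DMSO and added to 7.5% succinylated gelatine in water (final 5% DMSO). EDTA plasma was spun at 3000 g for 10 min at 4 °C and analysed by LC-MS/MS after protein precipitation. Oral clearance was estimated from the plasma concentration–time data. In vivo intrinsic clearance used the well-stirred liver model, assuming complete absorption.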

[11] = Apparent intrinsic clearance in Wistar rat liver microsomes at 1 uM after 2.5 to 15 mins by LC-MS/MS analysis in presence of NADPH; type: ADME; settings: read-out: CLH(app)
Outline: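 Compound at 1 uM starting concentration was depleted by 0.5 mg/mL rat liver microsomes in 100 mM sodium phosphate pH 7.4 at 37 °C, with shaking under air. Reactions were started with an NADPH-regenerating system. Samples were taken at 0, 2.5, 5, 10 and 15 min, quenched in ice-cold methanol and analysed by LC-MS/MS. CLint,app came from first-order decay fitting.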

[12] = Distribution coefficient, log D between 1-octonol and phosphate buffer at pH 7; type: physicochemical; settings: 1-octanol/phosphate buffer
Outline: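 Partition was between 1-octanol and phosphate buffer at pH 7.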

[13] = Fraction unbound in Wistar rat liver microsomes incubated for 6 hrs by LC-MS/MS based equilibrium dialysis method; type: ADME
Outline: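 Rapid equilibrium dialysis was run on a shaker for 6 h at 37 °C. The donor side held rat plasma (pH 7.2–7.6) or 1 mg/mL rat liver microsomes in phosphate buffer pH 7.4. The receiver side held phosphate buffer pH 7.4. Both sides were measured by LC-MS/MS to give free fraction and recovery.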

[14] = Plasma concentration in Wistar rat at 10 mg/kg administered as single dose through oral gavage after 3 hrs by LC-MS/MS analysis; type: ADME, organism-based; outline: as §1
[15] = Plasma concentration in Wistar rat at 10 mg/kg administered as single dose through oral gavage after 24 hrs by LC-MS/MS analysis; type: ADME, organism-based; outline: as §1
[16] = Plasma concentration in Wistar rat at 10 mg/kg administered as single dose through oral gavage after 96 hrs by LC-MS/MS analysis; type: ADME, organism-based; outline: as §1
[17] = target: T1, Sphingosine 1-phosphate receptor 4 (Homo sapiens, UniProt O95977); assay: Agonist activity at S1PR4 (unknown origin)
T1 sequence (O95977 whole entry): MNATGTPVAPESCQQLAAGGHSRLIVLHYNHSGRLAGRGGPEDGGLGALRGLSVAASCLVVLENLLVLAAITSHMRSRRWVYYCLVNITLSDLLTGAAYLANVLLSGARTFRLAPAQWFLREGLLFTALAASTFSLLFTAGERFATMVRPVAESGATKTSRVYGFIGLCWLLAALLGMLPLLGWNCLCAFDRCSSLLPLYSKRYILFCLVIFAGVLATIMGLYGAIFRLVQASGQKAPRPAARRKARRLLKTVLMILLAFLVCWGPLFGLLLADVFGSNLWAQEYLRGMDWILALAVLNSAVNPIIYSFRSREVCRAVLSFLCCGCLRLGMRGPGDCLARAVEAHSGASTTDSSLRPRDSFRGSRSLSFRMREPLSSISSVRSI

[18] = target: Sphingosine 1-phosphate receptor 5 (Homo sapiens, UniProt Q9H228); assay: Agonist activity at S1PR5 (unknown origin)
Chain of Sphingosine 1-phosphate receptor 5 (Q9H228 whole entry): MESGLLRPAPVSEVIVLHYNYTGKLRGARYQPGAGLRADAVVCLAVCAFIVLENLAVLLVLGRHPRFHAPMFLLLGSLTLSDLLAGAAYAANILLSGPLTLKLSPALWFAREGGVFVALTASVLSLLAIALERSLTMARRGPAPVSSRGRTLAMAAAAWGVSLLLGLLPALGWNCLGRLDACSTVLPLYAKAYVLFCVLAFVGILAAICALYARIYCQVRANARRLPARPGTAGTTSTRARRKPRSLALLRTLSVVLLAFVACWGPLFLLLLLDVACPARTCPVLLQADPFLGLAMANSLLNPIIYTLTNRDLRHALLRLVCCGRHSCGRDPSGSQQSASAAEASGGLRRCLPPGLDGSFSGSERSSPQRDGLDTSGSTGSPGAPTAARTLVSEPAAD

[19] = tested on: Rattus norvegicus; assay: Change in circulating lymphocyte count in Wistar rat at 3 mg/kg administered as single dose through oral gavage after 3 hrs relative to control; type: functional; outline: as §2
[20] = tested on: Rattus norvegicus; assay: Change in circulating lymphocyte count in Wistar rat at 1 mg/kg administered as single dose through oral gavage after 24 hrs relative to control; type: functional; outline: as §2
[21] = tested on: Rattus norvegicus; assay: Change in circulating lymphocyte count in Wistar rat at 3 mg/kg administered as single dose through oral gavage after 24 hrs relative to control; type: functional; outline: as §2
[22] = Plasma concentration in Wistar rat at 1 mg/kg administered as single dose through oral gavage after 6 hrs by LC-MS/MS analysis; type: ADME, organism-based; outline: as §1

concentration at 24 h [1]: 0.0052 µg/mL
concentration at 2 h [3]: 0.783 µg/mL
concentration at 6 h [4]: 0.622 µg/mL
concentration at 24 h [5]: 0.0665 µg/mL
Cp [6]: BLD
EC50 [7]: 0.145 µM
CL/F [10]: 1.14 L/h/kg
microsomal CLint at 1 µM [11]: 28 µL/min/mg
logD [12]: > 4.1
fraction unbound at 6 h [13]: 0.002
concentration at 3 h [14]: 0.722 µg/mL
concentration at 24 h [15]: 0.092 µg/mL
concentration at 96 h [16]: 0.0005 µg/mL
EC50 [17]: > 1 µM
EC50 [18]: 0.753 µM
concentration at 6 h [22]: 0.049 µg/mL
SMILES: CCc1cc(-c2noc(-c3cc(C)c(CN(C)CC(C)C)s3)n2)cc(C)c1OC[C@@H](O)CNC(=O)CO
Activity [2]: Dose-dependent effect
Activity [8]: -70%
Activity [9]: -77%
Activity [19]: -59%
Activity [20]: 4%
Activity [21]: -25%
